Bioassay records deposited in PubChem by Broad Institute.
SKKanGAS inh = S. pyogenes SKKanGAS growth inhibitors in kanamycin, primary screen, streptokinase expression inhibitor project, SKKanGAS strain, BacTiter-Glo luminescence. inhibition, % at 7.5 µM. 6 h. 1.3% of 300,000 active. AID 1662, 2009;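 active = mean replicate score, as percent of positive control median, at least 50; inconclusive = mean below 50 but one replicate at or above 50; inactive = mean and every replicate below 50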;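 note: strain carries kanamycin resistance gene driven by streptokinase promoter and grows in 40 µg/ml kanamycin; loss of luminescence reflects streptokinase promoter inhibition or plain growth inhibition; 0% = median of DMSO wells and 100% = positive control at its reference dose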
Rtt109 Vps75 = inhibitors of C. albicans Rtt109/Vps75 HAT, primary screen, biochemical, ThioGlo CoA-SH fluorescence, plate reader | Histone acetyltransferase RTT109 (Candida albicans (strain SC5314 / ATCC MYA-2876)), … | purified Rtt109/Vps75, 4 h | inhibition, % at 34.9 µM | 0.16% of 330,000 active;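 active = inhibition of at least 50% in every replicate; inconclusive = best replicate reaches 50% inhibition but some replicates fall short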
Target sequence (Q5AAJ8 whole entry, looked up): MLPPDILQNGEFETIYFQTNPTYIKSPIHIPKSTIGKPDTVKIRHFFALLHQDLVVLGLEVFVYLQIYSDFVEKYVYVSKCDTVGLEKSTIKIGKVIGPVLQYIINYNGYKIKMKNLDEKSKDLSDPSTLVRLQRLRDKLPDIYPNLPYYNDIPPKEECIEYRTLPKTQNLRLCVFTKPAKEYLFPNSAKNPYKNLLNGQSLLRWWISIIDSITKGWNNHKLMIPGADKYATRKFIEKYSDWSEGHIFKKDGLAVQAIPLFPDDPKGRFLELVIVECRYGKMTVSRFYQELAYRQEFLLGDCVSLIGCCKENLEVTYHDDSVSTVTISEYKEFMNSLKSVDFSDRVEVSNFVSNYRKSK
CSC inhib = cancer stem cell viability inhibitors, primary screen, luminescence; cancer stem cell-like cells viability; inhibition, % at 7.5 µM; 1.1% of 300,000 active; AID 2717, 2010; in the data active = inhibition above about 75%; inconclusive = no clear call, values can overlap the other calls; tested in HMLE shEcad cells
PglD inh = C. jejuni PglD acetyltransferase inhibitors, primary screen, biochemical, DTNB colorimetric, single point. UDP-N-acetylbacillosamine N-acetyltransferase PglD (Campylobacter jejuni). purified PglD enzyme, DTNB colorimetric CoA detection. 0.098% of 360,000 active. AID 602405, 2012. inhibition, % at 12.5 µM; in the data active = inhibition above about 16%, passing the limit was not always enough; inconclusive = no clear call, values can overlap the other calls
FN deposit inh = inhibitors of fibronectin matrix deposition, primary screen, AH1F cells, Alexa488-fibronectin fluorescence, plate reader. AH1F fibroblasts, overnight. inhibition, % at 12.6 µM. 0.086% of 350,000 active. AID 743247, 2014;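 active = mean inhibition across replicates of 30% or more, regardless of how many single replicates reach that level; inconclusive = mean under 30% yet at least half of replicates reach 30%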;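 note: positive control wells lacked labelled fibronectin entirely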
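Measured by – fluorescence 485/525 nm · System – AH1F fibroblast monolayer, labelled fibronectin deposition · Amount – 10000 cells per well · Buffer or medium – serum-reduced DMEM (2% serum) · Doses – single dose, pinned · Also added – fluorescent fibronectin at 24 nM final · Schedule – 1 h cell attachment, overnight exposure to compound and label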
PfHsp90 yeast 2 = growth inhibition of PfHsp90-expressing yeast, primary screen, antimalarial PfHsp90 inhibitor project, S. cerevisiae, BacTiter-Glo luminescence, single point, set 2; 0.32% of 310,000 active; inhibition, % at 9.4 µM; BacTiter-Glo ATP, 48 h; yeast lacking PDR1 and PDR3 efflux regulators;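 active = every replicate shows inhibition above about 80%, whatever the replicate mean, limit read from the data; inconclusive = mean inhibition reaches the set limit but some replicate falls short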;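 note: 0% = DMSO neutral controls and 100% = 20 µM radicicol positive controls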
* marks the source's active call; other numbers are inactive results; ? = inconclusive; nt = no result given; + = active, no number. Rows were chosen to be rich in hits. Some 1.7% of all compounds tested hit in one or more screens of this group.

SMILES	SKKanGAS inh	Rtt109 Vps75	CSC inhib	PglD inh	FN deposit inh	PfHsp90 yeast 2
C[C@H](CO)N1C[C@H](C)[C@@H](CN(C)S(C)(=O)=O)Oc2c(NC(=O)NC3CCCCC3)cccc2C1=O	nt	nt	nt	-1	nt	nt
O=C(Nc1nnc(SCc2ccc(F)cc2)s1)c1cccnc1Cl	12	7	6	-1	nt	-20
C[C@@H]1CN([C@H](C)CO)C(=O)c2cc(-c3cncnc3)cnc2O[C@H]1CN(C)C(=O)Cc1ccccc1	nt	nt	nt	-2	nt	nt
Cc1ccc(-n2c3nc(=O)[nH]c(=O)c-3cc3cc([N+](=O)[O-])ccc32)cc1C	-7	nt	84*	nt	7	-11
COc1ccc(/C=C/C(=O)c2ccc(O)cc2)cc1COc1ccc(F)cc1	14	5	97*	-2	nt	-75
C=C(C)COc1ccc(-c2n[nH]c(C)c2-c2ccc(OC)cc2)c(O)c1	61*	9	+	2	-8	-33
Cc1ccc(S(=O)(=O)N2CC3(C)CN(S(=O)(=O)c4ccc(C)cc4)CC(C)(C2)C3O)cc1 (centres undefined)	0	-4	nt	5	1	-52
CC(C)NC(=O)Nc1ccc2c(c1)CC(=O)N([C@H](C)CO)C[C@@H](C)[C@H](CN(C)S(=O)(=O)c1ccc(Cl)cc1)O2	nt	nt	nt	1	20	nt
CCn1nc(C)cc1-c1nnc(Sc2ncc([N+](=O)[O-])s2)n1C	51*	-8	nt	7	8	-31
COc1ccc(-c2cnc3c(c2)C(=O)N([C@@H](C)CO)C[C@H](C)[C@@H](CN(C)S(=O)(=O)c2ccc(OC)cc2)O3)cc1	nt	nt	nt	nt	-2	nt
CCOC(=O)C1=NN(C(=O)c2ccc(C)cc2)C(O)(c2ccc(Cl)cc2)C1 (centres undefined)	55*	-28	-2	1	6	-29
Cc1cccc2sc(NNC(=O)c3ccc(S(=O)(=O)N4CCCC(C)C4)cc3)nc12 (centres undefined)	91*	0	128*	-5	-305	-57
COc1ccc(-c2c(C#N)c(N)nc3sc(C(=O)c4ccccc4)c(N)c23)cc1	53*	-2	31	-5	4	6
COc1ccc(NC(=O)Nc2cccc3c2O[C@@H](CN(C)C)[C@@H](C)CN([C@@H](C)CO)C3=O)cc1	nt	nt	nt	5	nt	nt
C[C@H](CO)N1C[C@H](C)[C@H](CN(C)Cc2ccc(C(F)(F)F)cc2)Oc2ccc(NC(=O)C3CCCCC3)cc2C1=O	nt	nt	nt	-2	nt	nt
Cc1nnc(SCC2=C(C(=O)O)N3C(=O)C(NC(=O)Cn4cnnn4)C3SC2)s1 (centres undefined)	106*	-6	-9	0	4	-26
CCn1c(-c2ccccc2)c[nH]c1=S	72*	-1	nt	-1	nt	6
CN1CCN(CC(=O)Nc2sc3c(c2C(=O)Nc2ccccc2)CCCC3)CC1	-9	-2	-9	0	nt	-39
CCCCC(=O)NC(=S)NNC(=O)c1ccc(OC)cc1	86*	0	15	nt	nt	7
COc1ccccc1/C=C/C=C1\Oc2c(ccc(O)c2CN(C)C)C1=O	3	-8	1	-15	-2	-6
O=C(N/N=C/c1c[nH]c2ccccc12)c1[nH]c2ccc(Br)cc2c1-c1ccccc1	73*	4	nt	6	18	-2
O=[N+]([O-])c1cc2no[n+]([O-])c2cc1N1CCCCC1	nt	4	nt	nt	-10	105*
Cc1noc(C)c1NC(=O)Nc1cccc2c1O[C@@H](CN(C)S(C)(=O)=O)[C@H](C)CN([C@@H](C)CO)C2=O	nt	nt	nt	1	nt	nt
Cn1cnc(S(=O)(=O)N[C@H]2CC[C@@H](CC(=O)Nc3ccc(-c4ccccc4)cc3)O[C@H]2CO)c1	nt	nt	nt	-5	nt	nt
CCc1ccc(OCc2n[nH]c(=S)n2Cc2ccccc2)cc1	2	0	2	-7	-3	-6
SMILES	SKKanGAS inh	Rtt109 Vps75	CSC inhib	PglD inh	FN deposit inh	PfHsp90 yeast 2
COc1cccc(-n2c(C)cc(/C=C3/C(=N)N4C(=NC3=O)SN=C4S(C)(=O)=O)c2C)c1	69*	-2	10	9	-2	0
COCc1cn(CC[C@H]2CC[C@H](NC(=O)Nc3ccc(C(F)(F)F)cc3)[C@@H](CO)O2)nn1	nt	nt	nt	0	6	nt
CCc1ccc(S(=O)(=O)N(C(=O)c2ccncc2)c2ccc(OC(=O)c3ccncc3)cc2)cc1	2	5	1	1	0	101*
Cc1nc2ccc(C(=O)N/N=C/c3cc([N+](=O)[O-])ccc3O)cc2[nH]1	-9	-6	nt	3	-9	-4
COc1ccccc1C(=O)N1C[C@H]2[C@@H](c3ccccc31)[C@H](CO)N2C(=O)Cc1cccnc1	nt	nt	nt	5	nt	nt
COc1ccc(Cc2nnc(NC(=O)c3cc(OC)c(OC)c(OC)c3)s2)cc1	3	55*	49	-1	6	1
O=C(C1CCCC1)N1CCCCN2[C@H](CO)[C@@H](c3ccc(-c4ccncc4)cc3)[C@H]2C1	nt	nt	nt	7	nt	nt
Cc1ccc(C(=O)CC(=O)c2ccccc2C)c(O)c1	97*	-4	26	0	12	-1
C[C@@H]1CN([C@H](C)CO)C(=O)c2cc(NC(=O)c3ccccc3)ccc2O[C@@H](C)CCCCO[C@H]1CN(C)S(=O)(=O)c1cn(C)cn1	nt	nt	nt	-1	27	nt
CCCCCCCCCCOC(=O)Cn1c(COc2ccccc2)[n+](C)c2ccccc21	81*	-5	103*	-4	5	-2
O=C1NN(c2ccccc2)C(=O)/C1=C/c1ccc(Sc2ccc(Cl)cc2)o1	-4	8	56	nt	10	-2
COc1ccc(-c2c(C)nn3c(C)cc(C)nc23)cc1	11	58*	-10	6	3	16
CC(C)Oc1cccc(C(=O)NC(=S)Nc2ccccc2N2CCOCC2)c1	34	4	121*	2	-4	34
O=C(O)CCc1ccc(-c2cccs2)o1	0	53*	nt	4	nt	3
CCOC(=O)N1CCN(S(=O)(=O)c2ccc(C(=O)NNc3nc4c(C)cccc4s3)cc2)CC1	22	-5	nt	-5	5	-3
CCOc1cc(CNCCO)cc(Br)c1OCc1ccc(Cl)cc1Cl	14	6	148*	-3	nt	-1
CC(C)OC(=O)c1c(NS(=O)(=O)c2ccccc2)sc2c1CCCC2	97*	2	-4	-6	-5	3
O=C(Cn1nnc(-c2ccccc2)n1)N/N=C/c1cc([N+](=O)[O-])c(Cl)cc1Cl	-6	-10	-5	nt	0	-5
CCN1/C(=C/c2ccc3cc(C)ccc3[n+]2CC)Sc2ccc3sccc3c21	115*	20	49	nt	nt	101*
CN(C)C(CNS(=O)(=O)c1ccc2ccccc2c1)c1ccccc1 (centres undefined)	-1	-2	82*	6	-10	9
CC(C)(C)c1csc(NC(=O)c2ccccc2O)n1	16	-2	28	3	-14	-28
O=C(N/N=C(\c1ccccc1)c1cccnc1)c1cccc(F)c1	95*	9	109*	3	nt	nt
